Legend:
RAW264.7 [1] = assay: Cancer chemopreventive activity in mouse RAW264.7 cells assessed as inhibition of LPS-induced nitric oxide production treated 30 mins before LPS challenge measured after 20 hrs by Griess reagent assay
[2] = Cytotoxicity against human HEK293 cells assessed as cell survival at 20 uM by SRB assay; type: cell-based; conditions: read-out: Survival
Summary of the method: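 293/NFκB-luc cells seeded 2 × 10^4/well and grown 48 h. Run in parallel with the reporter assay: fresh medium, samples plus TNF-α 2 ng/mL for 6 h. Fixed with 20% TCA at 4 °C for 30 min, stained with 0.4% SRB in 1% acetic acid for 30 min at room temperature. Dye solubilised in 10 mM Tris base (pH 10), OD read at 515 nm, percent survival calculated.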

[3] = Cytotoxicity against mouse RAW264.7 cells assessed as cell survival at 20 ug/mL by SRB assay; type: cell-based; conditions: read-out: Survival
Summary of the method: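 RAW 264.7 cells run under the NO assay conditions (30 min sample pretreatment, then 1 μg/mL LPS for 20 h). Cells fixed with 10% TCA and stained with 0.4% SRB in 1% acetic acid. Bound dye dissolved in 10 mM Tris and OD read at 515 nm.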

HEK293 [4] = assay: Inhibition of TNFalpha-induced NFkappaB (unknown origin) activation expressed in HEK293 cells at 20 uM after 6 hrs by luciferase reporter gene assay; type: cell-based; conditions: Homo sapiens
Summary of the method: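 HEK293 cells stably carrying an NF-κB response element–luciferase construct (hygromycin-selected). Seeded 2 × 10^4/well in DMEM with 10% FBS, antibiotics and 2 mM L-glutamine, grown 48 h. Fresh medium, then samples with recombinant human TNF-α 2 ng/mL (0.14 nM) for 6 h. Cells lysed, frozen overnight at −80 °C, luciferase luminescence read, percent inhibition calculated. TPCK positive control.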

[5] = Inhibition of TNFalpha-induced NFkappaB (unknown origin) activation expressed in HEK293 cells after 6 hrs by luciferase reporter gene assay; type: cell-based; conditions: Homo sapiens, HEK293, 6 h
Summary of the method: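 HEK293 cells stably transfected with luciferase reporter under multiple NF-κB response elements, seeded 2 × 10^4/well, grown 48 h in DMEM/10% FBS/2 mM glutamine. Medium replaced; cells given test substances plus human recombinant TNF-α 2 ng/mL (0.14 nM) for 6 h, lysed, frozen −80 °C overnight, luciferase luminescence read. Percent inhibition; IC50 from dilution series (top 20 μM), each tested three times, curve-fitted.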

RAW264.7 [6] = assay: Cancer chemopreventive activity in mouse RAW264.7 cells assessed as inhibition of LPS-induced nitric oxide production at 20 ug/mL treated 30 mins before LPS challenge measured after 20 hrs by Griess reagent assay
HEK293 [7] = assay: Cytotoxicity against human HEK293 cells assessed as cell survival by SRB assay; type: cell-based
Summary of the method: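 293/NFκB-luc cells (HEK293 stably carrying NF-κB-response-element luciferase reporter) seeded 2 × 10^4/well, grown 48 h in DMEM/10% FBS; treated with samples plus TNF-α 2 ng/mL (0.14 nM) for 6 h. Then TCA-fixed (20%, 4 °C, 30 min), stained 0.4% SRB in 1% acetic acid, dye solubilized in 10 mM Tris base pH 10; OD 515 nm; percent survival at 20 μM.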

SMILES | IC50 (RAW264.7 [1]) | viability at 20 µM [2] | viability at 20 ug/mL [3] | inhibition (HEK293 [4]) | IC50 [5] | inhibition at 20 µg/mL (RAW264.7 [6]) | IC50 (HEK293 [7])
CC1=C(C)C(=O)O[C@@H]([C@](C)(O)[C@@]2(O)CC[C@]3(O)[C@@H]4CC=C5C=CCC(=O)[C@]5(C)[C@H]4CC[C@]23C)C1 [WITHACOAGULIN I] | 29 µM | 89.4% | 100% | 89.9% | 8.8 µM | 69.8% | 
CC1=C(C)C(=O)O[C@@H]([C@](C)(O)[C@H]2CC[C@@]3(O)[C@@H]4CC=C5CC=CC(=O)[C@]5(C)[C@H]4CC[C@]23C)C1 | 37.5 µM | 71.9% | 100% | 86.9% | 12.3 µM | 88.5% | 
CC1=C(CO)C(=O)O[C@@H]([C@](C)(O)[C@H]2CC[C@@]3(O)[C@@H]4CC=C5CC=CC(=O)[C@]5(C)[C@H]4CC[C@]23C)C1 |  | 100% | 100% | 92.8% | 7 µM | 31.4% | 
CC1=C(C)C(=O)O[C@@H]([C@](C)(O)[C@]2(O)CC[C@@]3(O)[C@@H]4CC=C5CC=CC(=O)[C@]5(C)[C@H]4CC[C@]23C)C1 [WITHANOLIDE F] | 10.9 µM | 100% | 100% | 90.8% | 5.7 µM | 84.6% | 
CC1=C(C)C(=O)O[C@@H]([C@](C)(O)C2=CC[C@@]3(O)[C@@H]4CC=C5CC=CC(=O)[C@]5(C)[C@H]4CC[C@]23C)C1 | 10.4 µM | 100% | 100% | 90.2% | 5.7 µM | 69.1% | 
CC1=C(CO)C(=O)O[C@@H]([C@](C)(O)[C@@]2(O)CC[C@H]3[C@@H]4CC=C5CC=CC(=O)[C@]5(C)[C@H]4CC[C@@]32C)C1 [WITHACOAGULIN G] | 1.9 µM | 93.2% | 96.7% | 90.1% | 11.8 µM | 100% | 
CC1=C(CO)C(=O)O[C@@H]([C@](C)(O)[C@@]2(O)CC=C3[C@@H]4CC=C5CC=CC(=O)[C@]5(C)[C@H]4CC[C@@]32C)C1 [WITHACOAGULIN H] | 3.1 µM | 90.3% | 70.4% | 98.3% | 5 µM | 100% | 
Cc1ccc(S(=O)(=O)N[C@@H](Cc2ccccc2)C(=O)CCl)cc1 [TPCK] |  |  |  |  | 10.8 µM |  | 3.8 µM
Cc1ccc(S(=O)(=O)/C=C/C#N)cc1 |  |  |  |  | 5 µM |  | 
CC1=C(CO)C(=O)O[C@@H]([C@](C)(O)[C@H]2CC=C3[C@@H]4CC=C5CC=CC(=O)[C@]5(C)[C@H]4CC[C@@]32C)C1 | 38.2 µM | 48.3% | 100% | 88.6% | 12.4 µM | 76.3% | 
CC1=C(CO)C(=O)O[C@@H]([C@](C)(O)[C@]2(O)CC[C@@]3(O)[C@@H]4CC=C5CC=CC(=O)[C@]5(C)[C@H]4CC[C@]23C)C1 | 6.9 µM | 88.6% | 100% | 90.1% | 1.6 µM | 95.1% | 

Source: ChEMBL document CHEMBL2331521, “Biologically active withanolides from Withania coagulans” (J Nat Prod, 2013)
